From ChEMBL document CHEMBL1157331, “Xenicane-type diterpenes with cytotoxicity from Xenia florida” (J Nat Prod, 2006) come the findings set out here.

One experiment has as its system KB. The experiment in a line: Cytotoxicity against human KB cells after 72 hrs. The note with it: read-out: ED50 (the source's name). It is filed as functional. The essentials: (§1)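 Methylene blue binding to fixed cell monolayers. 2880 cells/well seeded, 3 h later sample added; samples prepared at […], incubated 37 °C for 3 days. Absorbance read at 650 nm. ED50 is the concentration giving 50% reduction of absorbance versus untreated cells. Mitomycin as positive control.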

The test system of a further experiment is WiDr. The experiment in a line: Cytotoxicity against human WiDr cells after 72 hrs. To be noted: for EC50: read-out: ED50 (the source's name). It counts as functional, cell-based. The essentials:
as §1

Experiment [1] can be described thus: Cytotoxicity against human Hepa cells after 72 hrs. It is filed as functional. The note with it: read-out: ED50 (the source's name). The gist of the method: as §1

≈ marks a conversion by molar mass, not a printed value.

As to `C=C1[C@@H]2[C@H](OC(C)=O)OC=C([C@H](OC(C)=O)[C@@H](C=C(C)C)OC(C)=O)[C@H]2CC/C(C)=C/[C@@H](OC(=O)c2ccccc2)[C@H]1OC(=O)c1ccccc1`, the EC50 (in the experiment with KB; in the experiment on WiDr; in experiment [1]) was greater than 20 µg/mL each time.

Regarding `C=C1C(=O)[C@H](OC(=O)c2ccccc2)/C=C(\C)CC[C@@H]2C([C@H](OC(C)=O)[C@@H](C=C(C)C)OC(C)=O)=CO[C@@H](OC(C)=O)[C@@H]12`, the EC50 (in the experiment with KB; with WiDr; in experiment [1]) was greater than 20 µg/mL throughout.

Regarding `C=C1[C@@H]2[C@H](OC(C)=O)OC=C([C@H](OC(C)=O)[C@@H](C=C(C)C)OC(C)=O)[C@H]2CC/C(C)=C/[C@@H](OC(=O)c2ccccc2)[C@H]1O` [FLORXENILIDE A], the figures for the EC50 (in the experiment on KB; in the experiment on WiDr; in experiment [1]) were greater than 20 µg/mL, 2.73 µg/mL (≈ 4.58 µM) and greater than 20 µg/mL, respectively. The midpoint of inhibition with WiDr, the IC50, lay at 4.5 µM.

For the compound `C=C1[C@@H]2[C@H](OC(C)=O)OC=C([C@H](OC(C)=O)[C@@H](C=C(C)C)OC(C)=O)[C@H]2CC[C@]2(C)O[C@H]2[C@@H](OC(=O)c2ccccc2)[C@H]1O` [FLORXENILIDE B], the EC50 came to 11.4 µg/mL (≈ 18.6 µM) in the experiment on KB, 1.88 µg/mL (≈ 3.07 µM) with WiDr and 8.03 µg/mL (≈ 13.1 µM) in experiment [1]. Besides, 3.7 µM corresponded to half-maximal inhibition in the experiment on WiDr (IC50).

For `CO[C@@]12CC[C@H](OC(C)=O)[C@@](C)(CC[C@@H]3/C(=C\C=C\C(C)(C)O)COC(=O)[C@H]31)C2` [FLORXENILIDE C MONOACETATE], the EC50 (in the experiment with KB; in the experiment on WiDr; in experiment [1]) was greater than 20 µg/mL throughout.

Take `CO[C@@]12CC[C@H](O)[C@@](C)(CC[C@@H]3/C(=C\C=C\C(C)(C)O)COC(=O)[C@H]31)C2` [FLORXENILIDE C]: the EC50 (in the experiment on KB; in the experiment on WiDr; in experiment [1]) was greater than 20 µg/mL throughout.

On to `CO[C@@]12[C@H](COC(N)=O)C3=C(C(=O)C(C)=C(N)C3=O)N1C[C@@H]1N[C@@H]12` [MITOMYCIN], for which the EC50 in the experiment on KB came to 0.56 µg/mL (≈ 1.67 µM); with WiDr it was 0.35 µg/mL (≈ 1.05 µM); in experiment [1] it was 0.04 µg/mL (≈ 0.12 µM).
